Ki data for 29 compounds are collected here from ChEMBL document CHEMBL1142735, “Discovery of a new series of centrally active tricyclic isoxazoles combining serotonin (5-HT) reuptake inhibition with alpha2-adrenoceptor blocking activity” (J Med Chem, 2005).

Experiment [1] concerns the target Sodium-dependent serotonin transporter (Homo sapiens, UniProt P31645). The experiment is described as follows: Binding affinity for serotonin transporter. Put shortly:
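Human platelet membranes (50 µg protein) in 50 mM Tris-HCl pH 7.4 with 120 mM NaCl and 5 mM KCl. Competition against [3H]paroxetine (0.5 nM), 60 min at 25 °C. Nonspecific binding defined with imipramine (1 µM). Filtration over 0.1% PEI-presoaked GF/B, washed with incubation buffer. Sigmoidal fit of specific binding; Ki via Cheng-Prusoff.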

Experiment [2] addresses T1, Alpha-2C adrenergic receptor (Homo sapiens, UniProt P18825).
T1 sequence (P18825 whole entry): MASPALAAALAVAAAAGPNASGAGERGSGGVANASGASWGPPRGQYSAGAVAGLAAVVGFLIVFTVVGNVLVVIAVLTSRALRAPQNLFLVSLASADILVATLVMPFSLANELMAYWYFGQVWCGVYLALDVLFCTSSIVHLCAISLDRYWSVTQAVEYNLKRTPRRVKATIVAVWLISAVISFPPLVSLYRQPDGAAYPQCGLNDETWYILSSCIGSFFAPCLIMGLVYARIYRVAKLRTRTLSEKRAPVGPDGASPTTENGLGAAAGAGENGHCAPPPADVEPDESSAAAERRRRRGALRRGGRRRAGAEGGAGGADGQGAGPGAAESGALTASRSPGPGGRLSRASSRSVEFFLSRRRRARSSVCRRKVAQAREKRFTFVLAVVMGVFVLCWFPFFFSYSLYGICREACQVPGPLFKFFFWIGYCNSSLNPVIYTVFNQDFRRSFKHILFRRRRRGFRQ
The experiment is described as follows: Binding affinity for alpha-2C adrenergic receptor. Put shortly:
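Human alpha2C receptor stably expressed in CHO cell membranes (5-10 µg protein) in 25 mM glycylglycine, pH 7.6. Competition against [3H]rauwolscine (1 nM), 30 min at 25 °C. Nonspecific binding defined with spiroxatrine (1 µM). Rapid filtration over GF/B, washed with ice-cold 50 mM Tris-HCl pH 8.0, scintillation counting. Sigmoidal curves fitted; Ki by Cheng-Prusoff.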

pKi: −log10 of the molar value.

Sodium-dependent serotonin transporter, sequence (P31645 whole entry): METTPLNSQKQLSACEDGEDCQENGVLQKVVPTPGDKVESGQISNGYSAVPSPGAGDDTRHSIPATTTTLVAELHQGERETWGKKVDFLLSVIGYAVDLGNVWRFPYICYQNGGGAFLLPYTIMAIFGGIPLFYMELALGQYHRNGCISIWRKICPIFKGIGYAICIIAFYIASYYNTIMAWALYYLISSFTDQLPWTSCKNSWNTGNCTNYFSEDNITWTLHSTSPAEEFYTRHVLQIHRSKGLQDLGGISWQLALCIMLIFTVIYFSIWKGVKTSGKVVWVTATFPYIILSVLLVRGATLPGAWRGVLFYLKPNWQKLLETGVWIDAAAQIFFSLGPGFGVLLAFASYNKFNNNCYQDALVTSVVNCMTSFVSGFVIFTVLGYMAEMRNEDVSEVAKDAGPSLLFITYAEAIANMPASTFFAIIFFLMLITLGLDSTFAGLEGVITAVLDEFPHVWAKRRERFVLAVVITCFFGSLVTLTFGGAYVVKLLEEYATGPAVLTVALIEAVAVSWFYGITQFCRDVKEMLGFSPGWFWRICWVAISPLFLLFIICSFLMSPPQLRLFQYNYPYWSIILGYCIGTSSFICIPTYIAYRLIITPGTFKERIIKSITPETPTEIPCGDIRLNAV

With `COCC(=O)Oc1ccc2c(c1)OC[C@@H]1C2=NO[C@H]1CN1CCN(C/C(C)=C/c2ccccc2)CC1`, the figures for the pKi in experiment [1] and in experiment [2] were 8.24 and 9.70, respectively.

Turning to `C/C(=C\c1ccccc1)CN1CCN(C[C@@H]2ON=C3c4ccc(OC(=O)C5CC5)cc4OC[C@H]32)CC1`, the figures for the pKi in experiment [1] and in experiment [2] were 7.59 and 9.52, respectively.

In experiment [2], `COc1ccc2c(c1)OC[C@@H]1C2=NO[C@H]1CN1CCN(C/C(C)=C/c2ccccc2)CC1` showed a pKi of 9.70.

In the case of `CC(=O)Oc1ccc2c(c1)OC[C@@H]1C2=NO[C@H]1CN1CCN(C/C(C)=C/c2ccccc2)CC1`, the figures for the pKi in experiment [1] and in experiment [2] were 8.11 and 9.70, respectively.

In experiment [1], `C/C(=C\c1ccccc1)CN1CCN(C[C@@H]2ON=C3c4ccc(OCCN(C)C)cc4OC[C@H]32)CC1` showed a pKi of 8.46.

For `C/C(=C\c1ccccc1)CN1CCN(C[C@@H]2ON=C3c4ccc(OC(=O)C(C)(C)C)cc4OC[C@H]32)CC1`, the figures for the pKi in experiment [1] and in experiment [2] were 7.92 and 8.80, respectively.

With `CCOCCOCCOc1ccc2c(c1)OC[C@@H]1C2=NO[C@H]1CN1CCN(C/C(C)=C/c2ccccc2)CC1`, the pKi is 7.77 in experiment [1] and 9.70 in experiment [2].

`C=CC(=O)Oc1ccc2c(c1)OC[C@@H]1C2=NO[C@H]1CN1CCN(C/C(C)=C/c2ccccc2)CC1`: the pKi in experiment [1] was 7.39; in experiment [2], 9.30.

In experiment [1], `C/C(=C\c1ccccc1)CN1CCN(C[C@@H]2ON=C3c4ccc(O)cc4OC[C@H]32)CC1` had a pKi of 8.44.

Take `COc1cc2c(cc1OC)C1=NO[C@@H](CN3CCN(CCOc4ccc(F)cc4)CC3)[C@@H]1CN2`: the pKi is 6.81 in experiment [1] and 8.80 in experiment [2].

For `CN1C[C@@H]2C(=NO[C@H]2CN2CCN(C/C=C/c3ccccc3)CC2)c2ccccc21`, the pKi is 7.80 in experiment [1] and 8.35 in experiment [2].

Consider `COc1ccc2c(c1)C=C[C@@H]1C2=NO[C@H]1CN1CCN(Cc2ccc3ccccc3c2)CC1`, for which the pKi in experiment [1] was 8.85; in experiment [2], 8.20.

With `CCNC(=O)N1C[C@@H]2C(=NO[C@H]2CN2CCN(C/C=C/c3ccccc3)CC2)c2ccccc21`, the pKi in experiment [1] was 7.64; in experiment [2], 8.57.

`COc1cc2c(cc1OC)C1=NO[C@@H](CN3CCN(Cc4ccc(Cl)cc4)CC3)[C@@H]1CN2`: the negative-log Ki (pKi) was 6.82 in experiment [1] and 7.64 in experiment [2].

`CCOC(=O)N1C[C@@H]2C(=NO[C@H]2CN2CCN(C/C=C/c3ccccc3)CC2)c2ccccc21`: the pKi in experiment [1] was 8.59; in experiment [2], 8.01.

For `COc1cc2c(cc1OC)C1=NO[C@@H](CN3CCN(Cc4ccc5ccccc5c4)CC3)[C@@H]1CN2`, the figures for the pKi in experiment [1] and in experiment [2] were 8.82 and 7.92, respectively.

Take `COc1cc2c(cc1OC)N(C)C[C@@H]1C2=NO[C@H]1CN1CCN(CCCC(C)=Cc2ccccc2)CC1`: the pKi in experiment [1] is 6.98; in experiment [2] it was 8.40.

With `C(=C\c1ccccc1)/CN1CCN(C[C@@H]2ON=C3c4ccccc4OC[C@H]32)CC1`, the pKi in experiment [2] was 8.77.

Consider `C1=C[C@@H]2C(=NO[C@H]2CN2CCN(C/C=C/c3ccccc3)CC2)c2ccccc21`, for which the pKi in experiment [1] was 6.97; in experiment [2] it was 6.95.

On to `COc1cc2c(cc1OC)C1=NO[C@@H](CN3CCN(Cc4ccc5ncccc5c4)CC3)[C@@H]1CN2`, for which the figures for the pKi in experiment [1] and in experiment [2] were 7.66 and below 6.00, respectively.

As to `C(=C\c1ccccc1)/CN1CCN(C[C@@H]2ON=C3c4ccccc4NC[C@H]32)CC1`, the pKi in experiment [1] is 7.08; in experiment [2] it was 7.82.

Turning to `COc1ccc2c(c1)C=C[C@@H]1C2=NO[C@H]1CN1CCN(C/C=C/c2ccccc2)CC1`, the pKi was 8.14 in experiment [1] and 8.41 in experiment [2].

For the compound `COc1cc2c(cc1OC)C1=NO[C@@H](CN3CCN(C/C=C/c4ccccc4)CC3)[C@@H]1CN2`, the values for the pKi in experiment [1] and in experiment [2] were 8.01 and 8.27, respectively.

For the compound `c1ccc2c(c1)NC[C@@H]1C2=NO[C@H]1CN1CCN(Cc2ccc3ccccc3c2)CC1`, the pKi in experiment [1] is 9.30; in experiment [2], 8.02.

As for `COc1cc2c(cc1OC)C1=NO[C@@H](CN3CCN(C/C(C)=C/c4ccccc4)CC3)[C@@H]1CN2`, the pKi in experiment [1] is 8.05; in experiment [2] it was 10.00.

With `C/C(=C\c1ccccc1)CN1CCN(C[C@@H]2ON=C3c4ccc(OC5CCCC5)cc4OC[C@H]32)CC1`, the pKi in experiment [1] is 7.25; in experiment [2], 9.30.

`C/C(=C\c1ccccc1)CN1CCN(C[C@@H]2ON=C3c4ccc(OC(=O)c5ccncc5)cc4OC[C@H]32)CC1`: the pKi in experiment [1] is 7.89; in experiment [2], 9.30.

On to `CC(=O)N1C[C@@H]2C(=NO[C@H]2CN2CCN(CCC/C=C/c3ccccc3)CC2)c2ccccc21`, for which the pKi is 7.21 in experiment [1] and 7.96 in experiment [2].

With `COCCOc1ccc2c(c1)OC[C@@H]1C2=NO[C@H]1CN1CCN(C/C(C)=C/c2ccccc2)CC1`, the results for the pKi in experiment [1] and in experiment [2] were 8.35 and 10.52, respectively.

What is called pKi is the negative decadic logarithm of the Ki, by convention in mol/L.
